The list is not random: actives were taken first. Their share in the collection is about 1.6%.
eIF4E-4G inh – eIF4E–eIF4G protein interaction inhibitors, primary screen, biochemical, uHTS, TR-FRET, eIF4GI fragment; Eukaryotic translation initiation factor 4E (Mus musculus) + Eukaryotic translation …; TR-FRET eIF4E-eIF4GI(517-606) binding, 2 h; inhibition, % at 21.7 µM; 220,000 tested, 0.37% active;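 further: 0% = full FRET control wells and 100% = background wells lacking eIF4GI fragment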
SUMO HTRF inh – inhibitors of in vitro SUMOylation cascade, primary screen, biochemical, HTRF, uHTS; SUMO-conjugating enzyme UBC9 (Homo sapiens), P63279; inhibition, % at 35 µM; HTRF SUMOylation assay, SAE1/SAE2 + UBC9; 290,000 tested, 0.36% active; in the data active means inhibition above about 50%, passing the limit was not always enough
14-3-3 Bad PPI – inhibitors of 14-3-3 zeta/Bad binding, primary screen, biochemical, TR-FRET, bovine 14-3-3 zeta; inhibition, % at 21.7 µM; TR-FRET 14-3-3zeta/Dy647-pBad peptide displacement, 1 h; 220,000 tested, 0.71% active; AID 781, 2007;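 active means inhibition above about 70%, limit read from the data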;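 further: 0% = full 14-3-3 plus peptide FRET controls and 100% = background without 14-3-3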
Target sequence (P63103 whole entry, looked up): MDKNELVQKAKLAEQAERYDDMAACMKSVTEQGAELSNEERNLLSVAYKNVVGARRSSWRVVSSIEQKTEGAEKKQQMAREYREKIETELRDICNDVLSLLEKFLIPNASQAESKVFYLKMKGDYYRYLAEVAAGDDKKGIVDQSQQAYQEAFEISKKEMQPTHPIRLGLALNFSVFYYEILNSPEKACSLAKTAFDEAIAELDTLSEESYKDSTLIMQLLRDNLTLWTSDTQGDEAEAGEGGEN
p97 ATPase inh – inhibitors of human p97 ATPase, primary screen, biochemical. Transitional endoplasmic reticulum ATPase (Homo sapiens), P55072. recombinant p97 ATPase, Kinase-Glo ATP luminescence, 3 h. inhibition, % at 8 µM. 220,000 tested, 0.42% active. AID 1481, 2009; in the data active means inhibition above about 15%;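 further: 0% = DMSO vehicle and 100% = wells lacking enzyme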
TbMetRS inhib – T. brucei MetRS inhibitors, primary screen, biochemical, luminescence; methionyl-tRNA synthetase (Trypanosoma brucei brucei); purified T. brucei MetRS, ATP depletion, Kinase-Glo luminescence; inhibition, % at 11.9 µM; 360,000 tested, 0.4% active; AID 624268, 2012;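 active means inhibition above a per-plate cutoff of the control wells' mean inhibition plus 3 SD, cut at about 5.5% in these data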;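 further: 0% = DMSO wells median and 100% = median of wells with control inhibitor compound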
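Dosing: 11.9 µM compound single dose, 0.9% DMSO; Assay system: purified T. brucei MetRS enzyme; Measured by: Kinase-Glo luciferase luminescence reporting remaining unconsumed ATP; Schedule: 15 min plus 2 h at 25 °C.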
p47phox inh – p47phox/p22phox peptide binding inhibitors, primary screen, biochemical, uHTS, NADPH oxidase regulatory subunit | fluorescence polarization, 2 h | inhibition, % at 24.7 µM | 220,000 tested, 0.53% active | Neutrophil cytosol factor 1 (Homo sapiens), P14598;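 further: 0% = p47phox with labelled peptide and 100% = labelled peptide alone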
Target sequence (P14598 whole entry, looked up): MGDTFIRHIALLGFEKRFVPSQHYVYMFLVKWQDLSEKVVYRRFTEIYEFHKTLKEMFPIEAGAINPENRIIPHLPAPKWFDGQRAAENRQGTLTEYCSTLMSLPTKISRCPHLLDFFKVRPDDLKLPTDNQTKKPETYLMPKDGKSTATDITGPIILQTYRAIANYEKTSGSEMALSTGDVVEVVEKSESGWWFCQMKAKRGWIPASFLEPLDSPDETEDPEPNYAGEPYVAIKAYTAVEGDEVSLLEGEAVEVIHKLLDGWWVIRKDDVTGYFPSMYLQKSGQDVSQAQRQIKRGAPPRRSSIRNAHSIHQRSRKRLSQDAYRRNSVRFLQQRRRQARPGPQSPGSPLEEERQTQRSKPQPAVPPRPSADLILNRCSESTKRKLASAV
An asterisk follows results filed as active; [ ] = another dose, or the depositor's remark.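 How the source made its calls, unless noted: active means inhibition above about 30% (limit read from the data); inactive means the rest.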

Results for CCCCC(=O)N(c1ccc(C)c(C)c1)C1C=CS(=O)(=O)C1 (centres undefined) ?
eIF4E-4G inh: 8; SUMO HTRF inh: -2; 14-3-3 Bad PPI: 93*; p97 ATPase inh: -3; TbMetRS inhib: -1; p47phox inh: 3

How did O=C(NCC1CCCO1)c1onc(CSc2ccccc2)c1C(=O)O (centres undefined) do in these assays?
eIF4E-4G inh: 1; SUMO HTRF inh: -17; 14-3-3 Bad PPI: 72*; p97 ATPase inh: 4; TbMetRS inhib: 0; p47phox inh: -5

What do the screens show for `O=c1[nH][nH]c(=S)n1-c1ccccc1C(F)(F)F`?
eIF4E-4G inh: 30; SUMO HTRF inh: 4; 14-3-3 Bad PPI: 3; p97 ATPase inh: 3; p47phox inh: 60*

What do the screens show for `N#C/C(=C\Nc1ccc2cn[nH]c2c1)c1nc(-c2ccc(Cl)cc2)cs1`?
eIF4E-4G inh: 23; SUMO HTRF inh: 31; 14-3-3 Bad PPI: 91*; p97 ATPase inh: 5; TbMetRS inhib: 1; p47phox inh: -145

Results for COc1ccc(CN2CCN(S(=O)(=O)c3ccc(F)cc3)CC2)c(OC)c1OC ?
eIF4E-4G inh: -9; SUMO HTRF inh: 12; 14-3-3 Bad PPI: 77*; p97 ATPase inh: -1; TbMetRS inhib: 1; p47phox inh: 1

What do the screens show for `CCCCOc1nc2ccccc2nc1NS(=O)(=O)c1ccc(F)cc1`?
SUMO HTRF inh: 5; TbMetRS inhib: -1

Results for CC(=O)Nc1cc(-c2cccc(C(=O)NCCN(C)C)c2)cn2c(-c3cccc(C(F)(F)F)c3)cnc12 ?
TbMetRS inhib: 0

Results for Cn1cc([C@]2(O)C(=O)Nc3ccc(OC(F)(F)F)cc32)c2ccccc21 ?
TbMetRS inhib: 1

How did O=CN1CCCN(Cc2nc(-c3cccc(Cl)c3)no2)CC1 do in these assays?
eIF4E-4G inh: 0; SUMO HTRF inh: 16; 14-3-3 Bad PPI: -5; p97 ATPase inh: -2; TbMetRS inhib: 0; p47phox inh: -1

What do the screens show for `CC1(C(=O)NCc2ccccc2)CN(S(C)(=O)=O)CC(=O)N1C1CC1` (centres undefined)?
TbMetRS inhib: 0

Results for Cc1sc(NC(=O)C2=COCCO2)c(C(N)=O)c1C ?
TbMetRS inhib: -1

What do the screens show for `O=C(CN1CCOCC1)NNc1c2ccccc2nc2ccccc12`?
eIF4E-4G inh: 5; SUMO HTRF inh: 1; 14-3-3 Bad PPI: 7; p97 ATPase inh: 6; TbMetRS inhib: 0; p47phox inh: -1

How did CC(CCN1CCC(CN2C(=O)C(=O)NC[C@@H]2Cc2ccccc2)CC1)c1ccccc1 (some centres undefined) do in these assays?
TbMetRS inhib: 0

How did O=C(NCCN1CCCCC1)c1ccc(Oc2cc(Cl)cc(Cl)c2)o1 do in these assays?
eIF4E-4G inh: 6; SUMO HTRF inh: -2; 14-3-3 Bad PPI: -1; p97 ATPase inh: -13; TbMetRS inhib: -1; p47phox inh: 30*

What do the screens show for `Nc1ccc(Oc2ccc3c(c2)C(=O)NC3=O)cc1`?
SUMO HTRF inh: 4; TbMetRS inhib: 0

Results for COC(=O)CN1C(=S)N(Cc2ccccc2)C(=O)C1CC(=O)Nc1ccc(OC)cc1 (centres undefined) ?
eIF4E-4G inh: -8; SUMO HTRF inh: -11; 14-3-3 Bad PPI: 7; p97 ATPase inh: -7; TbMetRS inhib: 1; p47phox inh: -5

How did NCCCC[C@@H]1NC(=O)[C@H](CCC(=O)O)NC(=O)c2cc([N+](=O)[O-])cc(I)c2SC[C@@H](C(=O)NCC(N)=O)NC1=O do in these assays?
eIF4E-4G inh: 5; SUMO HTRF inh: 14; 14-3-3 Bad PPI: 48; p97 ATPase inh: 7; TbMetRS inhib: 0; p47phox inh: -1

How did COC(=O)c1cc2c(-c3ccccc3)cc3ccccn3c-2c1C(=O)OC do in these assays?
eIF4E-4G inh: -27; SUMO HTRF inh: 12; 14-3-3 Bad PPI: -35; p97 ATPase inh: -2; TbMetRS inhib: -2; p47phox inh: 53*

What do the screens show for `C=CCNc1nc(-c2ccc(OC)cc2OC)cs1`?
eIF4E-4G inh: 8; SUMO HTRF inh: 0; 14-3-3 Bad PPI: 76*; p97 ATPase inh: 8; TbMetRS inhib: 0; p47phox inh: -9

What do the screens show for `CN(Cc1ccccc1)CC(O)COc1ccc(CNCCc2ccncc2)cc1` (centres undefined)?
eIF4E-4G inh: -4; SUMO HTRF inh: 1; 14-3-3 Bad PPI: 86*; p97 ATPase inh: -5; TbMetRS inhib: -1; p47phox inh: -2

Results for CCSS(=O)(=O)c1cccc2cccnc12 ?
eIF4E-4G inh: 23; SUMO HTRF inh: 9; 14-3-3 Bad PPI: 15; p97 ATPase inh: 3; TbMetRS inhib: 0; p47phox inh: 52*

How did COc1ccc(C(=O)OCC[N+]2(C)CCOCC2)cc1 do in these assays?
eIF4E-4G inh: 31*; SUMO HTRF inh: -9; 14-3-3 Bad PPI: 41; p97 ATPase inh: -3; TbMetRS inhib: -1; p47phox inh: 3

What do the screens show for `Cc1ccc(C2CC(=O)C(C=NCCN3CCN(C(=S)Nc4ccccc4)CC3)=C(O)C2)cc1` (centres undefined)?
eIF4E-4G inh: 97*; SUMO HTRF inh: -2; 14-3-3 Bad PPI: 7; p97 ATPase inh: 1; TbMetRS inhib: 0; p47phox inh: -8

What do the screens show for `Cc1ccc(C(=O)Nc2sc3c(c2C(=O)NCc2ccco2)CCCC3)cc1`?
eIF4E-4G inh: 0; SUMO HTRF inh: 73*; 14-3-3 Bad PPI: 7; p97 ATPase inh: 2; TbMetRS inhib: 0; p47phox inh: 18

How did Cc1ccc(NC(=O)NNC(=O)Cn2nc(-c3ccccc3)c(-c3ccccc3)c(C#N)c2=O)cc1 do in these assays?
eIF4E-4G inh: -13; SUMO HTRF inh: -19; 14-3-3 Bad PPI: -1; p97 ATPase inh: 15*; TbMetRS inhib: -1; p47phox inh: 0

How did CC(NC(=O)Cc1ccc(S(=O)(=O)N2CCOCC2)s1)c1ccc(Cl)c(Cl)c1 (centres undefined) do in these assays?
TbMetRS inhib: 0

Results for CCOC(=O)c1cc(-c2ccccc2)sc1NC(=O)CC(C)C ?
eIF4E-4G inh: 6; SUMO HTRF inh: -5; 14-3-3 Bad PPI: 74*; p97 ATPase inh: -6; TbMetRS inhib: -1; p47phox inh: -3

What do the screens show for `Nc1cc(-c2nn[nH]n2)ccc1F`?
eIF4E-4G inh: 4; SUMO HTRF inh: 34; 14-3-3 Bad PPI: 72*; p97 ATPase inh: 7; TbMetRS inhib: -2; p47phox inh: 5

How did CCC(=O)c1c[nH]c(C(=O)NCc2cccnc2)c1 do in these assays?
eIF4E-4G inh: -5; SUMO HTRF inh: -14; 14-3-3 Bad PPI: 80*; p97 ATPase inh: 2; TbMetRS inhib: 0; p47phox inh: -9

Source: PubChem (several laboratories)
